What was measured:
[1] = (§1) Toxicity in zebrafish assessed as organism survival at 5 uM treated at 48 hrs post-fertilization measured after 3 days; type: organism-based, Danio rerio; conditions: in vivo
In short: (§2)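 AB wild-type zebrafish embryos dechorionated with pronase at 48 hpf, 3 per well in methylene blue-free E3 medium. Dosed at 5 uM from 10 mM DMSO stocks (1% v/v DMSO). Kept at 28 °C for 72 h without food; survival scored at day 5 versus vehicle controls. Two experiments, each in triplicate.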

Danio rerio [2] = species: Danio rerio; assay: Toxicity in zebrafish assessed as otic capsule deformities at 5 uM treated at 48 hrs post-fertilization measured after 3 days by acridine orange staining method; type: organism-based; conditions: in vivo, 72 h
In short: (§3)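 Zebrafish larvae dosed at 5 uM from 48 hpf for three days (28 °C, E3 medium, 1% DMSO). Stained with acridine orange at 1 mg/mL in E3 for 30 min, then washed 3 × 10 min. Anesthetized with tricaine, mounted in 1% low-melt agarose with tricaine, and examined by microscopy for apoptosis and deformities.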

ScN2a = assay: Cytotoxicity against mouse ScN2a cells up to 32 uM; type: cell-based
In short: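 ScN2a cells seeded separately in 96-well plates. Calcein cell viability assay run in parallel with the ELISA screen, up to 32 uM maximum.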

[3] = Metabolic stability in mouse liver microsomes assessed as compound remaining after 30 mins by HPLC analysis; type: ADME, Microsome; conditions: read-out: Stability
In short: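 Mouse liver microsomes (0.5 mg/mL stock) in 0.2 M potassium phosphate pH 7.0 with DL-isocitrate, MgCl2 and isocitrate dehydrogenase. Preincubated 5 min at 37 °C, then started with NADPH. Sampled at t=0 and after 30 min at 37 °C, quenched in ice-cold acetonitrile with internal standard. Analysed by C18 HPLC, UV at 267 nm, in triplicate.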

Danio rerio [4] = species: Danio rerio; assay: Toxicity in zebrafish assessed as induction of apoptosis at 5 uM treated at 48 hrs post-fertilization measured after 3 days by acridine orange staining method; type: organism-based; conditions: in vivo, 72 h; in short: as §3
[5] = Antiprion activity against PrPsc infected in mouse ScN2a cells assessed as complete clearance of PrPSc after 5 days by ELISA; type: cell-based; conditions: 120 h
In short: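 ScN2a cells (N2a infected with RML prion strain) seeded at 4×10^5 cells/well in MEM with 10% FBS, GlutaMax, geneticin. Compound added 4 h after seeding, 0.5% final DMSO, 5 days at 37 °C. Lysates captured on D18 Fab-coated ELISA plates overnight at 4 °C, HRP-D13 detection, ABTS, absorbance at 405 nm. Dose-response curves from three independent experiments.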

Danio rerio [6] = species: Danio rerio; assay: Toxicity in zebrafish assessed as swim bladder deformities at 5 uM treated at 48 hrs post-fertilization measured after 3 days by acridine orange staining method; type: organism-based; conditions: in vivo, 72 h; in short: as §3
[7] = Antiprion activity against PrPsc infected in mouse SMB.s15 cells assessed as complete clearance of PrPSc after 5 days by dot blot analysis; type: cell-based; conditions: SMB.s15, 120 h
In short: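 SMB.s15 cells (scrapie-infected, mesodermal origin) in Medium 199 with 10% newborn calf and 5% fetal calf serum, seeded at 12,000 cells/well, 24 h attachment. Compound added from DMSO stock via HBSS dilution, 5 days at 37 °C. Lysates dot-blotted, proteinase K digestion (1 h, 37 °C), guanidine thiocyanate, anti-PrP 6H4 mAb, ECL. Triplicate, PrPSc relative to DMSO-only control.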

[8] = Cytotoxicity against mouse SMB.s15 cells at 20 uM after 5 days by MTT assay; type: cell-based; conditions: smb.s15, 120 h
In short: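 SMB.s15 cells at 12,000 cells/well, exposed to compound for 5 days at 37 °C (DMSO stock diluted via HBSS into medium). Viability measured by MTT assay per the reagent's standard protocol.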

Danio rerio [9] = species: Danio rerio; assay: Toxicity in zebrafish assessed as yolk deformities at 5 uM treated at 48 hrs post-fertilization measured after 3 days by acridine orange staining method; type: organism-based; conditions: in vivo, 72 h; in short: as §3
[10] = (§4) Toxicity in zebrafish assessed as mortality rate at 5 uM measured after 72 hrs; type: organism-based, Danio rerio; conditions: in vivo, read-out: Activity; in short: as §2
[11] = Solubility of the compound; type: physicochemical
Danio rerio [12] = species: Danio rerio; assay: as §1; type: organism-based; conditions: in vivo, 72 h, 5 µM; in short: as §2
Danio rerio [13] = species: Danio rerio; assay: as §4; type: organism-based; conditions: in vivo, 72 h, 5 µM; in short: as §2

| SMILES | survival at 72 h, 5 µM [1] | Activity (Danio rerio [2]) | Activity (ScN2a) | remaining at 0.5 h [3] | Activity (Danio rerio [4]) | EC50 [5] | Activity (Danio rerio [6]) | EC50 [7] | Activity [8] | Activity (Danio rerio [9]) | mortality at 72 h, 5 µM [10] | solubility [11] | Activity (Danio rerio [12]) | Activity (Danio rerio [13]) |
| --- | --- | --- | --- | --- | --- | --- | --- | --- | --- | --- | --- | --- | --- | --- |
| COc1ccc(NC(=O)C(=O)c2c[nH]c3cc(C#N)ccc23)cc1 | 100% | Non-toxic | Non-toxic | 87.5% | Non-toxic | 11 nM | Non-toxic | 2.2 nM | Non-toxic | Non-toxic |  |  |  |  |
| Cc1ccc(NC(=O)C(=O)c2c[nH]c3cc(C#N)ccc23)cc1 | 100% |  | Non-toxic | 88.2% |  | 26 nM |  | 10.9 nM | Non-toxic |  | 20% |  |  |  |
| O=C(Nc1ccc(-n2ccnc2)cc1)C(=O)c1c[nH]c2ccccc12 |  |  | Non-toxic |  |  | 16 nM |  | 1.3 nM | Non-toxic |  |  | Insoluble |  |  |
| O=C(Nc1ccc(-c2nnco2)cc1)C(=O)c1c[nH]c2ccccc12 |  |  |  |  |  |  |  |  |  |  |  | Insoluble |  |  |
| O=C(Nc1ccc(-n2cncn2)cc1)C(=O)c1c[nH]c2ccccc12 |  |  |  |  |  |  |  |  |  |  |  | Insoluble |  |  |
| Cn1ccc(-c2ccc(NC(=O)C(=O)c3c[nH]c4ccccc34)cc2)n1 |  |  |  |  |  |  |  |  |  |  |  | Insoluble |  |  |
| Cc1ccc2c(C(=O)C(=O)Nc3ccc(N4CCOCC4)cc3)c[nH]c2c1 | 100% | Non-toxic | Non-toxic |  | Non-toxic |  | Non-toxic | 3.1 nM | Non-toxic | Non-toxic | 20% |  |  |  |
| O=C(Nc1ccc(-n2cccc2)cc1)C(=O)c1c[nH]c2ccccc12 |  |  | Non-toxic |  |  |  |  | 6 nM | Non-toxic |  |  | Insoluble | Toxic |  |
| Cc1ccc(NC(=O)C(=O)c2c[nH]c3ccccc23)cc1 |  |  | Non-toxic | 64.9% |  | 206 nM |  | 130 nM | Non-toxic |  |  |  | Toxic | Non-toxic |
| O=C(Nc1ccc(-n2cccn2)cc1)C(=O)c1c[nH]c2ccccc12 |  | Non-toxic | Non-toxic | 93.6% | Non-toxic | 14 nM | Non-toxic | 1 nM | Non-toxic | Non-toxic |  | Insoluble | Toxic |  |

From ChEMBL document CHEMBL1909628, “Discovery of 6-substituted indole-3-glyoxylamides as lead antiprion agents with enhanced cell line activity, improved microsomal stability and low toxicity” (Eur J Med Chem, 2011)
